From ChEMBL document CHEMBL1131263, “Substituted tetrahydropyrrolo[2,1-b]oxazol-5(6H)-ones and tetrahydropyrrolo[2,1-b]thiazol-5(6H)-ones as hypoglycemic agents” (1998)

Experiment: lowest concentration at which glucose utilized was greater than or equal to 140% of control value tested in a glucose utilization L6 myocyte in vitro assay
Assay type: functional, Rattus norvegicus
How it was run: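 Differentiated rat L6 myotubes (day 11 or 13 after plating) exposed 20 h to compound in serum-free DMEM with 15 mM glucose and 1% final DMSO. Tested in quadruplicate at 3, 10, 30, 100, 300 µM. Glucose left in the medium read by glucose oxidase. Value is the lowest concentration giving at least 40% more utilization than control.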

Row | SMILES | Lowest effective concentration for glucose utilization ≥140% of control [µM]
1 | COc1ccc([C@]23CCC(=O)N2C[C@H](COc2ccc(Cl)cc2)O3)cc1 | >300
2 | O=C(c1ccccc1)N1C[C@H](COc2ccc(Cl)cc2)O[C@@H]1c1ccc(Cl)c(Cl)c1 | 300
3 | O=C1CC[C@]2(c3ccc(Cl)c(Cl)c3)O[C@H](COc3ccc(Cl)cc3)CN12 | 10
4 | O=C(c1ccccc1)N1C[C@@H](COc2ccc(Cl)cc2)O[C@@H]1c1ccc(Cl)c(Cl)c1 | >300
5 | CC(=O)N1C[C@@H](COc2ccc(Cl)cc2)O[C@@H]1c1ccc(Cl)cc1 | 100
6 | CC1(C)C[C@]2(c3ccc(Cl)cc3)O[C@H](COc3ccc(Cl)cc3)CN2C1=O | 30
7 | OCc1cc(Cc2ccccc2)no1 | >300
8 | O=C1CC[C@]2(c3ccc(Cl)cc3)O[C@H](COc3ccc(Cl)cc3)CCN12 | >300
9 | O=C1CC[C@]2(c3ccc(Cl)cc3)O[C@H](CCc3ccccc3)CN12 | >300
10 | CC(=O)N1C[C@H](COc2ccc(Cl)cc2)O[C@@H]1c1ccc(Cl)c(Cl)c1 | 30
11 | OCc1cc(-c2ccccc2)no1 | >300
12 | C/N=C(\S)N1CCS[C@@H]1c1ccc(Cl)cc1 | 300
13 | O=C1CC[C@]2(c3ccc(Cl)c(Cl)c3)O[C@H](CSc3ccc(Cl)cc3)CN12 | 100
14 | CNC(=O)N1CCS[C@@H]1c1ccc(Cl)cc1 | 300
15 | O=C1CC[C@]2(c3ccc(Cl)c(C(F)(F)F)c3)O[C@H](COc3ccc(Cl)cc3)CN12 | 10
16 | CC1(C)C[C@]2(c3ccc(Oc4ccccc4)cc3)OCCN2C1=O | 10
17 | CC(C)C(=O)N1C[C@@H](COc2ccc(Cl)cc2)O[C@@H]1c1ccc(Cl)c(Cl)c1 | 30
18 | Cc1cc(CO)on1 | >300
19 | O=C1CC[C@]2(c3ccc(Cl)cc3)O[C@@H](CCc3ccccc3)CN12 | >300

Row | SMILES | Lowest effective concentration for glucose utilization ≥140% of control [µM]
20 | O=C1CC[C@]2(c3ccc(Cl)cc3)O[C@H](CNc3ccc(Cl)cc3)CN12 | >300
21 | CC(=O)N1C[C@H](COc2ccc(Cl)cc2)S[C@@H]1c1ccc(Cl)cc1 | 30
22 | O=C(Nc1ccccc1)N1C[C@H](COc2ccc(Cl)cc2)O[C@@H]1c1ccc(Cl)c(Cl)c1 | 30
23 | C=CCOC[C@@H]1CN2C(=O)CC[C@]2(c2ccc(Cl)cc2)O1 | >300
24 | O=C1CC[C@]2(c3ccc(Cl)cc3)O[C@@H](CNc3ccc(Cl)cc3)CN12 | >300
25 | CC1(C)C[C@]2(c3ccc(Cl)cc3)O[C@@H](COc3ccc(Cl)cc3)CN2C1=O | 100
26 | O=C(O)c1cc(CO)on1 | >300
27 | O=C1CC[C@]2(C3CCCCC3)O[C@H](COc3ccc(Cl)cc3)CN12 | 100
28 | O=C1CCC[C@]2(c3ccc(Cl)cc3)SCCN12 | >300
29 | C[C@]12CCC(=O)N1C[C@@H](COc1ccc(Cl)cc1)O2 | >300
30 | CC(C)(C)[C@]12CCC(=O)N1C[C@@H](COc1ccc(Cl)cc1)O2 | >300
31 | OCc1cc(-c2ccc(Cl)c(Cl)c2)no1 | 30
32 | O=C1CC[C@]2(c3ccccc3)OC[C@@H](O)CN12 | >300
33 | CS(=O)(=O)N1CCS[C@@H]1c1ccc(Cl)cc1 | 300
34 | O=C1CC[C@]2(c3ccc4oc5ccccc5c4c3)O[C@@H](COc3ccc(Cl)cc3)CN12 | >300
35 | CC(=O)c1cc(CO)on1 | >300
36 | O=C1CC[C@]2(c3ccc(-c4ccccc4)cc3)O[C@@H](COc3ccc(Cl)cc3)CN12 | >300
37 | O=C1CC[C@]2(c3ccc(Cl)c(C(F)(F)F)c3)O[C@@H](COc3ccc(Cl)cc3)CN12 | 300
38 | COC(=O)N1C[C@@H](COc2ccc(Cl)cc2)O[C@@H]1c1ccc(Cl)c(Cl)c1 | 300

Row | SMILES | Lowest effective concentration for glucose utilization ≥140% of control [µM]
39 | CC(=O)N1C[C@H](COc2ccc(Cl)cc2)O[C@@H]1c1ccc(Cl)c(C(F)(F)F)c1 | 30
40 | CC1(C)C[C@]2(c3ccc(Oc4ccccc4)cc3)O[C@H](COc3ccc(Cl)cc3)CN2C1=O | 30
41 | CS(=O)(=O)N1C[C@@H](COc2ccc(Cl)cc2)O[C@@H]1c1ccc(Cl)c(Cl)c1 | 30
42 | O=C1CC[C@]2(c3ccc(Cl)c(Cl)c3)O[C@@H](COc3ccc(Cl)cc3)CN12 | 30
43 | CC(=O)N1C[C@@H](COc2ccc(Cl)cc2)O[C@@H]1c1ccc(Cl)c(C(F)(F)F)c1 | 30
44 | O=C1CC[C@]2(c3ccncc3)O[C@H](COc3ccc(Cl)cc3)CN12 | 30
45 | CC(C)(O)c1cc(-c2ccc(Cl)cc2)no1 | 100
46 | O=C1CC[C@]2(c3cccc4ccccc34)O[C@H](COc3ccc(Cl)cc3)CN12 | >300
47 | COC(=O)COC[C@@H]1CN2C(=O)CC[C@]2(c2ccc(Cl)cc2)O1 | >300
48 | O=C1CC[C@]2(c3ccncc3)O[C@@H](COc3ccc(Cl)cc3)CN12 | 100
49 | O=C1CC[C@]2(c3ccccc3)OC[C@H](O)CN12 | >300
50 | COc1ccc([C@H]2O[C@H](COc3ccc(Cl)cc3)CN2C(C)=O)cc1 | >300
51 | COc1ccc([C@H]2O[C@@H](COc3ccc(Cl)cc3)CN2C(C)=O)cc1 | >300
52 | O=C1CC[C@]2(c3ccc(Cl)cc3)O[C@H](COCCO)CN12 | >300
53 | O=C1CC[C@]2(c3ccc(Cl)cc3)O[C@@H](CO)CN12 | >300
54 | O=C1CC[C@]2(c3cccnc3)O[C@@H](COc3ccc(Cl)cc3)CN12 | 300
55 | CC(=O)N1C[C@@H](COc2ccc(Cl)cc2)S[C@@H]1c1ccc(Cl)cc1 | 300
56 | O=C1CC[C@]2(c3c[nH]c4ccccc34)O[C@H](COc3ccc(Cl)cc3)CN12 | >300
57 | O=C1CCC[C@]2(c3ccccc3)O[C@@H](COc3ccc(Cl)cc3)CN12 | >300
